One experiment has as its target T1, B2 bradykinin receptor (Homo sapiens, UniProt P30411).
T1 sequence (P30411 whole entry): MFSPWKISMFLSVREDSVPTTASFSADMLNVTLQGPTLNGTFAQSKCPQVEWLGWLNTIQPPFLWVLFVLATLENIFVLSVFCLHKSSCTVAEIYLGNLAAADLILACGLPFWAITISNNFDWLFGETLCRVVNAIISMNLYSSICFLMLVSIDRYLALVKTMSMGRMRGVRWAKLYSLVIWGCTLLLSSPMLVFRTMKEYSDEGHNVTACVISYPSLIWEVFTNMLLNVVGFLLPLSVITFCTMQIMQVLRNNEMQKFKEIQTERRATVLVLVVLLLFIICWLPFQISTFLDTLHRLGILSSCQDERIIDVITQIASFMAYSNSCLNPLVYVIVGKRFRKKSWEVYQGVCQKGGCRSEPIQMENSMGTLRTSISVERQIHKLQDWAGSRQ
Put plainly: Binding affinity towards human cloned Bradykinin receptor B2 expressed in CHO cells by [3H]bradykinin displacement. The format is cell-based. In short, it runs like this: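 Membranes from stably transfected CHO cells, scraped into 20 mM TES (pH 6.8) with 1 mM 1,10-phenanthroline, 140 μg/mL bacitracin and 0.1% BSA, then pelleted at 40000g for 15 min. Filtered through PEI-soaked GF/B filters and counted by scintillation. Means of ≥3 experiments in duplicate.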

The species entered for experiment [1] is Homo sapiens. Put plainly: (§1) Ability of Compound (Agonist) to contract isolated human umbilical vein in presence of inhibitor. The format is functional.
The species entered for experiment [2] is Homo sapiens. As to the kind of experiment: Ability of Compound (Agonist) to contract isolated human umbilical vein in absence of inhibitor. The format is functional.
For experiment [3], the species on record is Homo sapiens. Described as §1. The settings on record: read-out: pA2 (converted). The format is functional, organism-based.

The values that follow come from ChEMBL document CHEMBL1132436 (J Med Chem, 1999).

Residues, ends and D or L forms follow the SMILES beside them.

In general, Ki refers to a measure of affinity in units of concentration, obtained from inhibition or displacement. Read a low Ki as higher affinity.

In turn, `NC(N)=NCCC[C@@H](N)C(=O)N[C@@H](CCCN=C(N)N)C(=O)N1CCC[C@H]1C(=O)N1CC(O)C[C@H]1C(=O)NCC(=O)N[C@@H](Cc1cccs1)C(=O)N[C@@H](CO)C(=O)N[C@@H]1CCc2cccc3c2N(C1=O)[C@@H](C(=O)N[C@H](CCCN=C(N)N)C(=O)O)C3` (some centres not stated) returned a Ki on B2 bradykinin receptor (cho) of 140 nM.
In the case of H-RPPGFSPFR-OH [BRADYKININ], the pD2 in the experiment listed under Homo sapiens [1] stood at 7.9; in the experiment filed under Homo sapiens [2], 7.4.
With `N=C(N)NCCC[C@@H](N)C(=O)N[C@@H](CCCNC(=N)N)C(=O)N1CCC[C@H]1C(=O)N1C[C@H](O)C[C@H]1C(=O)NCC(=O)N[C@@H](Cc1cccs1)C(=O)N[C@@H](CO)C(=O)N1Cc2ccccc2C[C@@H]1C(=O)N1[C@H](C(=O)N[C@@H](CCCNC(=N)N)C(=O)O)C[C@@H]2CCCC[C@@H]21` [ICATIBANT], the Kb in the experiment filed under Homo sapiens [3] was 6.31 nM.
Turning to `COc1ccc(C[C@@H](CN[C@@H](CCCN=C(N)N)C(=O)O)NC(=O)[C@@H]2CCCN2C(=O)[C@H](CO)NC(=O)[C@H](Cc2cccs2)NC(=O)CNC(=O)[C@@H]2C[C@@H](O)CN2C(=O)[C@@H]2CCCN2C(=O)[C@@H](N)CCCN=C(N)N)cc1` (HELM PEPTIDE1{R.P.[Hyp].G.[O=C([C@H](Cc1cccs1)N[*:1])[*:2]].S.P.[COc1ccc(C[C@@H](CN[C@@H](CCCN=C(N)N)C(=O)O)N[*:1])cc1]}$$$$V2.0), the pD2 in the experiment listed under Homo sapiens [1] came to 7.1; in the experiment filed under Homo sapiens [2], 6.9.
At B2 bradykinin receptor, `N=C(N)NCCC[C@@H](N)C(=O)N[C@@H](CCCNC(=N)N)C(=O)N1CCC[C@H]1C(=O)N1CC(O)C[C@H]1C(=O)NCC(=O)N[C@@H](Cc1cccs1)C(=O)N[C@@H](CO)C(=O)N[C@H]1CCCN(CC(=O)N[C@@H](CCCNC(=N)N)C(=O)O)C1=O` (some centres not stated) came in with a Ki of 18600 nM.
At B2 bradykinin receptor (cho), `NC(N)=NCCC[C@@H](N)C(=O)N[C@@H](CCCN=C(N)N)C(=O)N1CCC[C@H]1C(=O)N1C[C@H](O)C[C@H]1C(=O)NCC(=O)N[C@@H](Cc1cccs1)C(=O)N[C@@H](CO)C(=O)NC1N=C(c2ccccc2)c2ccccc2N(CC(=O)N[C@@H](CCCN=C(N)N)C(=O)O)C1=O` (stereo in doubt; 35) showed a Ki of 1040 nM.
For `N=C(N)NCCC[C@@H](N)C(=O)N[C@@H](CCCNC(=N)N)C(=O)N1CCC[C@H]1C(=O)N1CC(O)C[C@H]1C(=O)NCC(=O)N[C@@H](Cc1cccs1)C(=O)N[C@@H](CO)C(=O)N[C@H]1CCN(CC(=O)N[C@@H](CCCNC(=N)N)C(=O)O)C1=O` (some centres not stated), at B2 bradykinin receptor, the Ki amounted to 1030 nM.
`N=C(N)NCCC[C@@H](N)C(=O)N[C@@H](CCCNC(=N)N)C(=O)N1CCC[C@H]1C(=O)N1C[C@H](O)C[C@H]1C(=O)NCC(=O)N[C@@H](Cc1cccs1)C(=O)N[C@@H](CO)C(=O)N[C@@H]1COc2ccccc2N(CC(=O)N[C@@H](CCCNC(=N)N)C(=O)O)C1=O` [listing 1 of 2 here] showed a Ki on B2 bradykinin receptor of 2.5 nM.
Take `N=C(N)NCCC[C@@H](N)C(=O)N[C@@H](CCCNC(=N)N)C(=O)N1CCC[C@H]1C(=O)N1C[C@H](O)C[C@H]1C(=O)NCC(=O)N[C@@H](Cc1cccs1)C(=O)N[C@@H](CO)C(=O)N[C@@H]1CSc2ccccc2N(CC(=O)N[C@@H](CCCNC(=N)N)C(=O)O)C1=O` [listing 1 of 2 here]: the pD2 is 6.8 in the experiment filed under Homo sapiens [1] and 6.7 in the experiment listed under Homo sapiens [2].
For `N=C(N)NCCC[C@H](NC(=O)CN1C(=O)[C@H](NC(=O)[C@H](CO)NC(=O)[C@H](Cc2cccs2)NC(=O)CNC(=O)[C@@H]2C[C@@H](O)CN2C(=O)[C@@H]2CCCN2C(=O)[C@H](CCCNC(=N)N)NC(=O)[C@@H](N)CCCCN)CSc2ccccc21)C(=O)O` [listing 1 of 2 here] the same measures were 7.1 and 7.
At B2 bradykinin receptor, `N=C(N)NCCC[C@@H](N)C(=O)N[C@@H](CCCNC(=N)N)C(=O)N1CCC[C@H]1C(=O)N1CC(O)C[C@H]1C(=O)NCC(=O)N[C@@H](Cc1cccs1)C(=O)N[C@@H](CO)C(=O)N[C@@H]1CCN(CC(=O)N[C@@H](CCCNC(=N)N)C(=O)O)C1=O` (some centres not stated) yielded a Ki of 4900 nM.
The same measure, in the same setting: under `NC(N)=NCCC[C@@H](N)C(=O)N[C@@H](CCCN=C(N)N)C(=O)N1CCC[C@H]1C(=O)N1CC(O)C[C@H]1C(=O)NCC(=O)N[C@@H](Cc1cccs1)C(=O)N[C@@H](CO)C(=O)N[C@@H]1CCCCN(CC(=O)N[C@@H](CCCN=C(N)N)C(=O)O)C1=O` (some centres not stated) stands 770 nM.
Still for that read-out and setting: under `N=C(N)NCCC[C@@H](N)C(=O)N[C@@H](CCCNC(=N)N)C(=O)N1CCC[C@H]1C(=O)N1CC(O)C[C@H]1C(=O)NCC(=O)N[C@@H](Cc1cccs1)C(=O)N[C@@H](CO)C(=O)N[C@H]1CCCCN(CC(=O)N[C@@H](CCCNC(=N)N)C(=O)O)C1=O` (some centres not stated) stands 520 nM; under `NC(N)=NCCC[C@@H](N)C(=O)N[C@@H](CCCN=C(N)N)C(=O)N1CCC[C@H]1C(=O)N1CC(O)C[C@H]1C(=O)NCC(=O)N[C@@H](Cc1cccs1)C(=O)N[C@@H](CO)C(=O)N[C@]1(Cc2ccccc2)C(=O)C(Cc2ccccc2)N(CC(=O)N[C@@H](CCCN=C(N)N)C(=O)O)C1=O` (some centres not stated), 14 nM.
At B2 bradykinin receptor (cho), `NC(N)=NCCC[C@@H](N)C(=O)N[C@@H](CCCN=C(N)N)C(=O)N1CCC[C@H]1C(=O)N1C[C@H](O)C[C@H]1C(=O)NCC(=O)N[C@@H](Cc1cccs1)C(=O)N[C@@H](CO)C(=O)NC1N=C(c2ccccc2)c2ccccc2N(CC(=O)N[C@@H](CCCN=C(N)N)C(=O)O)C1=O` (stereo in doubt; 34) had a Ki of 86 nM.
Molecule `N=C(N)NCCC[C@@H](N)C(=O)N[C@@H](CCCNC(=N)N)C(=O)N1CCC[C@H]1C(=O)N1C[C@H](O)C[C@H]1C(=O)NCC(=O)N[C@@H](Cc1cccs1)C(=O)N[C@@H](CO)C(=O)N[C@@H]1CSc2ccccc2N(CC(=O)N[C@@H](CCCNC(=N)N)C(=O)O)C1=O` [listing 2 of 2 here] displayed a Ki on B2 bradykinin receptor of 0.7 nM.
`NC(N)=NCCC[C@@H](N)C(=O)N[C@@H](CCCN=C(N)N)C(=O)N1CCC[C@H]1C(=O)N1CC(O)C[C@H]1C(=O)NCC(=O)N[C@@H](Cc1cccs1)C(=O)N[C@@H](CO)C(=O)N[C@H]1CCc2cccc3c2N(C1=O)[C@@H](C(=O)N[C@H](CCCN=C(N)N)C(=O)O)C3` (some centres not stated): the Ki at B2 bradykinin receptor (cho) came to 160 nM.
In the case of `Cc1ccc2c(c1)SC[C@@H](NC(=O)[C@H](CO)NC(=O)[C@H](Cc1cccs1)NC(=O)CNC(=O)[C@@H]1C[C@@H](O)CN1C(=O)[C@@H]1CCCN1C(=O)[C@H](CCCNC(=N)N)NC(=O)[C@H](N)CCCNC(=N)N)C(=O)N2CC(=O)N[C@@H](CCCNC(=N)N)C(=O)O` [listing 1 of 2 here], the results for the pD2 in the experiment filed under Homo sapiens [1] and in the experiment filed under Homo sapiens [2] were 7.4 and 7.3, respectively.
On to `Cc1ccc2c(c1)SC[C@@H](NC(=O)[C@H](CO)NC(=O)[C@H](Cc1cccs1)NC(=O)CNC(=O)[C@@H]1C[C@@H](O)CN1C(=O)[C@@H]1CCCN1C(=O)[C@H](CCCNC(=N)N)NC(=O)[C@H](N)CCCNC(=N)N)C(=O)N2CC(=O)N[C@@H](CCCNC(=N)N)C(=O)O` [listing 2 of 2 here], for which the affinity at B2 bradykinin receptor corresponds to a Ki of 6 nM.
On B2 bradykinin receptor, `NC(N)=NCCC[C@@H](N)C(=O)N[C@@H](CCCN=C(N)N)C(=O)N1CCC[C@H]1C(=O)N1CC(O)C[C@H]1C(=O)NCC(=O)N[C@@H](Cc1cccs1)C(=O)N[C@@H](CO)C(=O)N[C@@H]1CCN([C@@H](Cc2ccccc2)C(=O)N[C@@H](CCCN=C(N)N)C(=O)O)C1=O` (some centres not stated) gave a Ki of 2070 nM.
The molecule `N=C(N)NCCC[C@@H](N)C(=O)N[C@@H](CCCNC(=N)N)C(=O)N1CCC[C@H]1C(=O)N1C[C@H](O)C[C@H]1C(=O)NCC(=O)N[C@@H](Cc1cccs1)C(=O)N[C@@H](CO)C(=O)N[C@@H]1COc2ccccc2N(CC(=O)N[C@@H](CCCNC(=N)N)C(=O)O)C1=O` [listing 2 of 2 here] came in with a pD2 in the experiment listed under Homo sapiens [2] of 5.1.
`N=C(N)NCCC[C@H](NC(=O)CN1C(=O)[C@H](NC(=O)[C@H](CO)NC(=O)[C@H](Cc2cccs2)NC(=O)CNC(=O)[C@@H]2C[C@@H](O)CN2C(=O)[C@@H]2CCCN2C(=O)[C@H](CCCNC(=N)N)NC(=O)[C@@H](N)CCCCN)CSc2ccccc21)C(=O)O` [listing 2 of 2 here]: the Ki on B2 bradykinin receptor was 0.07 nM.
